Experimental data: ChEMBL document CHEMBL3244390, “New antiarrhythmic agents. 1. Primary alpha-amino anilides” (J Med Chem, 1979)

What was measured:
Canis familiaris [1] = assay: Antiarrhythmic activity in coronary ligated dog assessed as reduction of ventricular rates at 0.5 mg/kg, iv measured for 5 mins relative to control; assay type: functional, Canis lupus familiaris, Heart
Mus musculus [2] = assay: Toxicity in Swiss albino mouse assessed as induction of ataxia at 100 mg/kg, sc relative to control; assay type: organism-based; parameters: dose 100 mg/kg, route subcutaneous; conditions: in vivo
How it was run: (§1)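 Single preliminary dose of 100 mg/kg. Mice (18–25 g) were watched for overt CNS toxicity signs, including convulsions, ataxia and loss of righting reflex, during the 20 min between treatment and exposure to CHCl3 vapor.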

Mus musculus [3] = assay: Antiarrhythmic activity in Swiss albino mouse assessed as protection against chloroform-induced fibrillation at 100 mg/kg, sc relative to control; assay type: functional, Heart; conditions: route subcutaneous
How it was run: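 Mice (18–25 g) were dosed and exposed to CHCl3 vapor 20 min later until respiration ceased. Presence or absence of ventricular fibrillation was judged through the opened thorax, and protection was scored as the fraction of animals free of fibrillation. A preliminary 100 mg/kg dose was used to estimate doses for the full screen.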

Mus musculus [4] = assay: Toxicity in Swiss albino mouse assessed as induction of convulsions at 100 mg/kg, sc relative to control; assay type: organism-based; parameters: dose 100 mg/kg, route subcutaneous; conditions: in vivo; how it was run: as §1
Mus musculus [5] = assay: Antiarrhythmic activity in sc dosed Swiss albino mouse assessed as protection against chloroform-induced fibrillation relative to lidocaine; assay type: functional, Heart
How it was run: (§2)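 Mice (18–25 g) were dosed and observed for signs of toxicity. Twenty minutes after dosing they were exposed to CHCl3 vapor until respiration ceased, and ventricular fibrillation was scored by inspecting the opened thorax.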

Mus musculus [6] = assay: Toxicity in Swiss albino mouse assessed as induction of loss of righting reflex at 100 mg/kg, sc relative to control; assay type: organism-based; parameters: dose 100 mg/kg, route subcutaneous; conditions: in vivo; how it was run: as §1
Mus musculus [7] = assay: Antiarrhythmic activity in sc dosed Swiss albino mouse assessed as protection against chloroform-induced fibrillation relative to control; assay type: functional; conditions: Heart; how it was run: as §2
Canis familiaris [8] = assay: Antiarrhythmic activity in coronary ligated dog assessed as reduction of mean arterial blood pressure at 0.5 mg/kg, iv measured for 5 mins relative to control; assay type: functional, Canis lupus familiaris, Artery
Canis familiaris [9] = assay: Antiarrhythmic activity in coronary ligated dog assessed as reduction of ventricular ectopic beats to <5% of total ventricular beats at 0.5 mg/kg, iv measured for 5 mins relative to control; assay type: functional, Canis lupus familiaris, Heart; parameters: scale not given: the % may be the effect or the level left
Canis familiaris [10] = assay: Antiarrhythmic activity in iv dosed coronary ligated dog assessed as concentration required to reduce ventricular ectopic beats to <5% of total ventricular beats measured for 5 mins; assay type: functional, Canis lupus familiaris, Heart
How it was run: (§3)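 Clearing was defined as less than 5% ectopic beats for 5 min, and the infusion was shut off at clearing or when toxicity appeared. Doses are in mmol/kg, reported as means with standard deviations over the experiments.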

[11] = Oral bioavailability in dog; assay type: ADME, organism-based, Canis lupus familiaris; conditions: in vivo
[12] = Half life in dog; assay type: ADME, organism-based, Canis lupus familiaris; conditions: in vivo
Canis familiaris [13] = assay: Toxicity in iv dosed coronary ligated dog assessed as concentration required to cause convulsions; assay type: organism-based, Canis lupus familiaris; conditions: in vivo; how it was run: as §3
[14] = Half life in human; assay type: ADME, organism-based; conditions: in vivo
Canis familiaris [15] = assay: Toxicity in iv dosed coronary ligated dog assessed as concentration required to cause mortality measured 87 mins after end of infusion; assay type: organism-based, Canis lupus familiaris; conditions: in vivo, 1.45 h
How it was run: (§4)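 Dogs with ventricular arrhythmias from coronary artery ligation (Harris method) received drug by infusion, with the ectopic beat incidence monitored. Clearing was defined as less than 5% ectopic beats for 5 min. Infusion was stopped at clearing or when toxicity was observed. The dose was recorded at the time of the endpoint. Mortality was noted, including death after the end of infusion.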

Canis familiaris [16] = assay: Toxicity in iv dosed coronary ligated dog assessed as concentration required to cause mortality; assay type: organism-based, Canis lupus familiaris; conditions: in vivo; how it was run: as §4

Row | bioavailability [11] | half-life [12] | half-life [14] | Compound | Activity (Canis familiaris [1]) | Activity (Mus musculus [2]) | Activity (Mus musculus [3]) | Activity (Mus musculus [4]) | Ratio ED50 (Mus musculus [5]) | Activity (Mus musculus [6]) | ED50 (Mus musculus [7]) | Activity (Canis familiaris [8]) | Activity (Canis familiaris [9]) | Activity (Canis familiaris [10]) | Activity (Canis familiaris [13]) | Activity (Canis familiaris [15]) | Activity (Canis familiaris [16])
1 |  |  |  | Cc1cccc(C)c1NC(=O)[C@H](C)N.Cl | 99 bpm | 0% | 0% | 0% | 0.1 | 0% | 3100 µmol/kg | 85 Torr | 0% | 0.11 mmol/kg |  |  | 
2 |  |  |  | CCc1cccc(C)c1NC(=O)CN.Cl |  | 100% | 20% | 0% | 0.2 | 0% | 1300 µmol/kg |  |  |  |  |  | 
3 | 80% | 4.7 h | 11 h | Cc1cccc(C)c1NC(=O)C(C)N.Cl (racemic) [TOCAINIDE HYDROCHLORIDE] | 148 bpm | 10% | 20% | 0% | 0.2 | 0% | 1300 µmol/kg | 108 Torr | 2% | 0.32 mmol/kg | 0.3 mmol/kg |  | 
4 |  |  |  | CCc1cccc(CC)c1NC(=O)C(N)CC.Cl (stereo unspecified) |  | 100% | 100% | 100% | 1.2 | 0% | 230 µmol/kg |  |  |  |  |  | 
5 |  |  |  | Cc1cc(C)c(NC(=O)CN)c(C)c1.Cl |  | 100% | 10% | 80% | 0.3 | 0% | 790 µmol/kg |  |  |  |  |  | 
6 |  | 1.5 h |  | CCC(N)C(=O)Nc1c(C)cccc1C.Cl (stereo unspecified) |  |  |  |  |  |  |  |  |  |  |  |  | 
7 |  |  |  | CCc1cccc(CC)c1NC(=O)CN.Cl |  | 100% | 10% | 0% | 0.2 | 0% | 1200 µmol/kg |  |  |  |  |  | 
8 |  |  |  | Cc1cccc(C)c1NC(=O)[C@@H](C)N.Cl | 123 bpm | 70% | 10% | 0% | 0.3 | 0% | 930 µmol/kg | 105 Torr | 0% | 0.31 mmol/kg | 0.21 mmol/kg |  | 
9 |  |  |  | CCN(CC)CC(=O)Nc1c(C)cccc1C.Cl | 133 bpm | 100% | 100% | 100% |  | 100% | 260 µmol/kg | 101 Torr | 4% | 0.21 mmol/kg | 0.27 mmol/kg |  | 
10 |  |  |  | Cc1cccc(C)c1NC(=O)C(N)c1ccccc1.Cl (stereo unspecified) |  | 100% | 80% | 100% | 1.2 | 100% | 220 µmol/kg |  |  |  |  |  | 
11 |  |  |  | CCc1cccc(CC)c1NC(=O)C(C)N.Cl (stereo unspecified) | 124 bpm | 100% | 20% | 10% | 0.5 | 0% | 530 µmol/kg | 140 Torr | 2% | 0.26 mmol/kg | 0.23 mmol/kg |  | 0.45 mmol/kg

Row | Compound | bioavailability [11] | half-life [12] | half-life [14] | Activity (Canis familiaris [1]) | Activity (Mus musculus [2]) | Activity (Mus musculus [3]) | Activity (Mus musculus [4]) | Ratio ED50 (Mus musculus [5]) | Activity (Mus musculus [6]) | ED50 (Mus musculus [7]) | Activity (Canis familiaris [8]) | Activity (Canis familiaris [9]) | Activity (Canis familiaris [10]) | Activity (Canis familiaris [13]) | Activity (Canis familiaris [15]) | Activity (Canis familiaris [16])
12 | Cc1cccc(C)c1NC(=O)CN.Cl |  | 3.7 h |  | 123 bpm | 0% | 10% | 0% | 0.3 | 0% | 900 µmol/kg | 85 Torr | 0% | 0.48 mmol/kg | 0.48 mmol/kg | 0.56 mmol/kg | 
